# Measurements as given in ChEMBL document CHEMBL3421565, “β-D-2'-C-Methyl-2,6-diaminopurine Ribonucleoside Phosphoramidates are Potent and Selective Inhibitors of Hepatitis C Virus (HCV) and Are Bioconverted Intracellularly to Bioactive 2,6-Diaminopurine and Guanosine 5'-Triphosphate Forms” (J Med Chem, 2015).
# Tests used:
# Hepatitis C virus [1] = experiment: Antiviral activity against HCV genotype 1b infected in human HuH7 cells assessed as reduction in replicon RNA levels incubated for 5 days by RT-PCR assay; format: functional, cell-based, Hepacivirus hominis; conditions: Huh-7, 120 h
# Summary of the method: (§1)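 Huh-7 clone B cells carrying HCV replicon RNA, seeded at 3000 cells/well; compounds added in dose response in triplicate right after seeding. Incubated 5 days at 37 °C, 5% CO₂. Total RNA extracted; replicon RNA and rRNA internal control co-amplified by one-step multiplex real-time RT-PCR. Antiviral effect taken as ΔCt versus no-drug control; cytotoxicity read from rRNA reduction.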
# HepG2 [2] = experiment: Mitochondrial toxicity in human HepG2 cells assessed as induction of lactic acid levels at 50 uM incubated for 14 days; format: cell-based; conditions: hepg2, 336 h
# Summary of the method: (§2)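 After 14 days of HepG2 exposure to compound (same culture regimen as the mtDNA assay), lactic acid in culture supernatant quantified with a D-/L-lactic acid kit by absorbance. Results expressed as % lactic acid over % nuclear DNA (β-actin control); mean of triplicates from a single plate.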
# HepG2 [3] = experiment: Mitochondrial toxicity in human HepG2 cells assessed as induction of lactic acid levels at 10 uM incubated for 14 days; format: cell-based; conditions: hepg2, 336 h; summary of the method: as §2
# [4] = Drug metabolism in human HuH7 cells assessed as 2'-C-Me-DAPN-TP level per million cells at 50 uM incubated for 4 hrs at 37 degC by LC-MS/MS method relative to DAPN; format: ADME, cell-based; conditions: huh-7, 4 h
# Summary of the method: (§3)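 Huh-7 cells (after attachment) or freshly plated primary human hepatocytes (after overnight acclimatation), 1 × 10⁶ cells/well, exposed to 50 μM compound for 4 h at 37 °C. Cells washed twice with ice-cold PBS and extracted overnight at −20 °C in 70% methanol containing 20 nM ddATP. Mono-, di- and triphosphates quantified by LC–MS/MS as pmol/10⁶ cells; three replicates.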
# [5] = Toxicity in human PC3 cells assessed as effect on thymidine uptake at 100 uM; format: cell-based; conditions: pc-3, 100 µM
# Hepatitis C virus [6] = experiment: Antiviral activity against HCV genotype 1b containing NS5B P495A mutant infected in human HuH7 cells assessed as reduction in replicon RNA levels incubated for 5 days by RT-PCR assay; format: functional, cell-based, Hepacivirus hominis; conditions: Huh-7, 120 h; summary of the method: as §1
# HepG2 [7] = experiment: Mitochondrial toxicity in human HepG2 cells assessed as effect on nuclear beta-actin DNA level incubated for 14 days by real-time PCR method; format: cell-based; conditions: hepg2, 336 h
# Summary of the method: (§4)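 HepG2 cells in DMEM with 4.5 g/L glucose and 10% heat-inactivated FBS, seeded at 5000 cells/well on collagen; compounds added 1 day later at final 1–50 μM. Medium and compound renewed every 3–4 days for 14 days; duplicates in two independent experiments. COXII mtDNA and nuclear β-actin DNA measured by real-time PCR, normalised to untreated control; IC₅₀ calculated.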
# Hepatitis C virus [8] = experiment: Antiviral activity against HCV genotype 1b containing NS5A Y93H mutant infected in human HuH7 cells assessed as reduction in replicon RNA levels incubated for 5 days by RT-PCR assay; format: functional, cell-based, Hepacivirus hominis; conditions: Huh-7, 120 h; summary of the method: as §1
# Hepatitis C virus [9] = experiment: Antiviral activity against HCV genotype 3a chimera with HCV genotype 1b Con1 backbone containing HCV genotype 3a NS5B gene infected in human HuH7 cells assessed as reduction in replicon RNA levels incubated for 5 days by RT-PCR assay; format: functional, cell-based, Hepacivirus hominis; conditions: Huh-7, 120 h; summary of the method: as §1
# HepG2 [10] = experiment: Mitochondrial toxicity in human HepG2 cells assessed as induction of lactic acid levels at 1 uM incubated for 14 days; format: cell-based; conditions: hepg2, 336 h; summary of the method: as §2
# Hepatitis C virus [11] = experiment: Antiviral activity against HCV genotype 1b containing NS5B M414I mutant infected in human HuH7 cells assessed as reduction in replicon RNA levels incubated for 5 days by RT-PCR assay; format: functional, cell-based, Hepacivirus hominis; conditions: Huh-7, 120 h; summary of the method: as §1
# Hepatitis C virus [12] = experiment: Antiviral activity against HCV genotype 1b containing NS5B C316Y mutant infected in human HuH7 cells assessed as reduction in replicon RNA levels incubated for 5 days by RT-PCR assay; format: functional, cell-based, Hepacivirus hominis; conditions: Huh-7, 120 h; summary of the method: as §1
# Vero = experiment: Cytotoxicity against African green monkey Vero cells assessed as reduction in cell viability incubated for 5 days by Cell-titer 96 aqueous one solution cell proliferation assay; format: cell-based; conditions: chlorocebus sabaeus, vero, 120 h
# [13] = Drug metabolism in human primary hepatocytes assessed as 2'-C-Me-DAPN-TP level at 50 uM incubated for 4 hrs at 37 degC by LC-MS/MS method; format: ADME, cell-based, Hepatocyte; summary of the method: as §3
# Hepatitis C virus [14] = experiment: Antiviral activity against HCV genotype 1a infected in human HuH7 cells assessed as reduction in replicon RNA levels incubated for 5 days by RT-PCR assay; format: functional, cell-based, Hepacivirus hominis; conditions: subtype 1a, Huh-7, 120 h; summary of the method: as §1
# Hepatitis C virus [15] = experiment: Antiviral activity against HCV genotype 2b chimera with HCV genotype 1b Con1 backbone containing HCV genotype 2b NS5B gene infected in human HuH7 cells assessed as reduction in replicon RNA levels incubated for 5 days by RT-PCR assay; format: functional, cell-based, Hepacivirus hominis; conditions: Huh-7, 120 h; summary of the method: as §1
# Hepatitis C virus [16] = experiment: Antiviral activity against HCV genotype 5a chimera with HCV genotype 1b Con1 backbone containing HCV genotype 5a NS5B gene infected in human HuH7 cells assessed as reduction in replicon RNA levels incubated for 5 days by RT-PCR assay; format: functional, cell-based, Hepacivirus hominis; conditions: Huh-7, 120 h; summary of the method: as §1
# Hepatitis C virus [17] = experiment: Antiviral activity against HCV genotype 1b containing NS3 R155K mutant infected in human HuH7 cells assessed as reduction in replicon RNA levels incubated for 5 days by RT-PCR assay; format: functional, cell-based, Hepacivirus hominis; conditions: Huh-7, 120 h; summary of the method: as §1
# Hepatitis C virus [18] = experiment: Antiviral activity against HCV genotype 4a chimera with HCV genotype 1b Con1 backbone containing HCV genotype 4a NS5B gene infected in human HuH7 cells assessed as reduction in replicon RNA levels incubated for 5 days by RT-PCR assay; format: functional, cell-based, Hepacivirus hominis; conditions: Huh-7, 120 h; summary of the method: as §1
# HepG2 [19] = experiment: Mitochondrial toxicity in human HepG2 cells assessed as effect on mitochondrial cytochrome c oxidase subunit 2 DNA level incubated for 14 days by real-time PCR method; format: cell-based; conditions: hepg2, 336 h; summary of the method: as §4
# Hepatitis C virus [20] = experiment: Antiviral activity against HCV genotype 1b containing NS5B S282T mutant infected in human HuH7 cells assessed as reduction in replicon RNA levels incubated for 5 days by RT-PCR assay; format: functional, cell-based, Hepacivirus hominis; conditions: Huh-7, 120 h; summary of the method: as §1
# Hepatitis C virus [21] = experiment: Antiviral activity against HCV genotype 2a infected in human HuH7 cells assessed as reduction in replicon RNA levels incubated for 5 days by RT-PCR assay; format: functional, cell-based, Hepacivirus hominis; conditions: Huh-7, 120 h; summary of the method: as §1
# Hepatitis C virus [22] = experiment: Antiviral activity against HCV genotype 1b containing NS5B C445F mutant infected in human HuH7 cells assessed as reduction in replicon RNA levels incubated for 5 days by RT-PCR assay; format: functional, cell-based, Hepacivirus hominis; conditions: Huh-7, 120 h; summary of the method: as §1
# [23] = Drug metabolism in human HuH7 cells assessed as 2'-C-Me-DAPN-TP level per million cells at 50 uM incubated for 4 hrs at 37 degC by LC-MS/MS method; format: ADME, cell-based; conditions: huh-7, 4 h; summary of the method: as §3
# [24] = Toxicity in human PC3 cells assessed as effect on GAPDH levels at 100 uM; format: cell-based; conditions: pc-3, 100 µM
# Hepatitis C virus [25] = experiment: Antiviral activity against HCV infected in human HuH7 cells assessed as reduction in replicon RNA levels incubated for 5 days by RT-PCR assay; format: functional, organism-based, Hepacivirus hominis; conditions: Huh-7, 120 h; summary of the method: as §1
compound,measurement,setting,value
CCOC(=O)CCc1ccccc1O[P@@](=O)(N[C@@H](C)C(=O)OCC)OC[C@H]1O[C@@H](n2cnc3c(N)nc(N)nc32)[C@](C)(O)[C@H]1O,EC50,Hepatitis C virus [1],260 nM
same,EC90,Hepatitis C virus [1],390 nM
same,Activity,HepG2 [2],110%
same,Activity,HepG2 [3],120%
same,fold change (FC),[4],13
same,Activity,[5],Non-toxic
same,EC50,Hepatitis C virus [6],80 nM
same,EC90,Hepatitis C virus [6],140 nM
same,CC50,HepG2 [7],> 50000 nM
same,EC50,Hepatitis C virus [8],300 nM
same,EC90,Hepatitis C virus [8],3000 nM
same,EC50,Hepatitis C virus [9],230 nM
same,EC90,Hepatitis C virus [9],390 nM
same,Activity,HepG2 [10],150%
same,EC50,Hepatitis C virus [11],280 nM
same,EC90,Hepatitis C virus [11],1100 nM
same,EC50,Hepatitis C virus [12],270 nM
same,EC90,Hepatitis C virus [12],770 nM
same,CC50,Vero,> 100000 nM
same,fold change (FC),[13],7
same,EC50,Hepatitis C virus [14],350 nM
same,EC90,Hepatitis C virus [14],740 nM
same,EC50,Hepatitis C virus [15],290 nM
same,EC90,Hepatitis C virus [15],420 nM
same,EC50,Hepatitis C virus [16],320 nM
same,EC90,Hepatitis C virus [16],640 nM
same,EC50,Hepatitis C virus [17],320 nM
same,EC90,Hepatitis C virus [17],1300 nM
same,EC50,Hepatitis C virus [18],390 nM
same,EC90,Hepatitis C virus [18],890 nM
same,CC50,HepG2 [19],> 50000 nM
same,EC50,Hepatitis C virus [20],100 nM
same,EC90,Hepatitis C virus [20],230 nM
same,EC50,Hepatitis C virus [21],260 nM
same,EC90,Hepatitis C virus [21],700 nM
same,EC50,Hepatitis C virus [22],120 nM
same,EC90,Hepatitis C virus [22],250 nM
same,Drug metabolism,[23],9.9 pmol
same,Activity,[24],Non-toxic
same,EC50,Hepatitis C virus [25],200 nM
same,EC90,Hepatitis C virus [25],700 nM
